Assay outcomes (PubChem BioAssay)
An excerpt weighted towards active compounds, which were near 0.99% of everything screened.
STK33 inh = human STK33 kinase inhibition; Q9BYT3; purified STK33, MBP phosphorylation, ADP-Glo luminescence; inhibition, % at 10 µM; 320,000 compounds, 0.073% hits; AID 2661;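 active means inhibition at or above 25%, using the most active replicate where run in duplicate; inactive means inhibition below 25%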
GSK3beta inhib = blocks human GSK3beta kinase activity; P49841; GST-GSK3beta kinase, ADP-Glo luminescence, 60 min; stronger effect = lower value; activity score (negative = inhibition), % at 10 µM; 300,000 compounds, 0.038% hits;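 active means more than half of replicate wells score below -50%, meaning over 50% inhibition versus plate controls; inconclusive means some replicates but at most half score below -50%; inactive means no replicate scores below -50%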
Target sequence (P49841 whole entry, looked up): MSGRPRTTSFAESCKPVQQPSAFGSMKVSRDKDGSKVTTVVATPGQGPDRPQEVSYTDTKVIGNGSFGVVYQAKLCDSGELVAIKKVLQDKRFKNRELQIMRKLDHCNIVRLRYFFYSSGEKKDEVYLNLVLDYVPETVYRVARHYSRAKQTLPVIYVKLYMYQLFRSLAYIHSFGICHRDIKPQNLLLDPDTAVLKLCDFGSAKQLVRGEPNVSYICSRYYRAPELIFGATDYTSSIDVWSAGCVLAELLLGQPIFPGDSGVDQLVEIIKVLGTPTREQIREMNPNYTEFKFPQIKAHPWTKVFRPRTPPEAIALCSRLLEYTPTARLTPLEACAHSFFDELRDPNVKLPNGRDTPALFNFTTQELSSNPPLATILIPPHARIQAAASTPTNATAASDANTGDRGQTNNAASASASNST
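Test system: GST-fused GSK3beta enzyme, cell-free | Quantity: 1.6 ng GST-GSK3beta enzyme per well | Reagent: 25 µM ATP with peptide substrate | Schedule: 60 min enzyme reaction, room temperature | Signal: Luminescent ADP-Glo measurement of ADP formed | Read-out basis: Score relative to plate controls | Control set: DMSO and 20 µM GW8510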
GSK3A inh = human GSK-3 alpha kinase inhibition | 320,000 compounds, 0.1% hits | ADP-Glo luminescence, 60 min | P49840 | inhibition, % at 10 µM;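 active means more than half of replicates show inhibition above 20%; inconclusive means some but at most half of replicates above 20% inhibition; inactive means no replicate shows inhibition above 20%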;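 further: GST-tagged GSK-3 alpha with peptide substrate and 25 µM ATP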
AI-2 QS modul = Vibrio harveyi AI-2 quorum sensing modulation; Vibrio harveyi JMH597 AI-2 luminescence/OD600 ratio, 9 h; stronger effect = lower value; strain lacks LuxN and CqsS sensors; 0 = neutral-control median; activity change, % at 7.5 µM; AID 2094; 300,000 compounds, 0.4% hits; in the data active means activity change below about -75%, passing the limit was not always enough; inconclusive means no clear call, values can overlap the other calls;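 further: luminescence divided by OD600 gain over 9 h not by final OD600 alone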
DYRK1A inh = Dyrk1A (rat) kinase inhibition | Q63470 | ADP-Glo luminescence, NFATc1 peptide | inhibition, % at 12.5 µM | 310,000 compounds, 0.43% hits | AID 504441; in the data active means inhibition above about 50%
Rce1 inhib = inhibitors of yeast Ras-converting enzyme; yeast membranes, quenched prenylated peptide cleavage fluorescence; AID 2563; Q03530; calls only; 290,000 compounds, 0.27% hits;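 active means fall in fluorescence gain of 50% or more versus controls, with final raw signal at or below 3038400; inconclusive means same 50% fall but final raw signal above 3038400; inactive means fall in fluorescence gain under 50%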
Target sequence (Q03530 whole entry, looked up): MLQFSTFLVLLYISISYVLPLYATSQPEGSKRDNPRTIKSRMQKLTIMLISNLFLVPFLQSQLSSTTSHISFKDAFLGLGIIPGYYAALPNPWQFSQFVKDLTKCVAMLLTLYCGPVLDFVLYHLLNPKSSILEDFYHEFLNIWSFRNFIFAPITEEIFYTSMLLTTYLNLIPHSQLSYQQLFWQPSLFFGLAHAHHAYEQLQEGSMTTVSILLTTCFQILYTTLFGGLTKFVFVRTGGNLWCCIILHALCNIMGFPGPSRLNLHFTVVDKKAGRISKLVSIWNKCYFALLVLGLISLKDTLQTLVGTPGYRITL
Large screens that a line does not name were inactive.

COc1ccc(C(=O)c2coc3c2C(=O)C(=O)c2ccccc2-3)cc1	AI-2 QS modul -92
CCN(C(=O)COC(=O)c1cc(-c2ccccc2)nn1-c1ccccc1)C1CCS(=O)(=O)C1 (stereo not drawn)	none
CN(C(=O)COC(=O)c1cn(-c2ccccc2)nc1-c1ccccc1)C1CCS(=O)(=O)C1 (stereo not drawn)	Rce1 inhib active
CC(C)CC(C(=O)NC(C)(C)C)N(Cc1ccccc1Cl)C(=O)c1snc(C(N)=O)c1N (stereo not drawn)	none
CN(c1ccccc1)c1nc(N)c([N+](=O)[O-])c(NC2CCCCC2)n1	none
Cc1ccc(NC(=O)Cc2nn(C)c(=O)c3ccccc23)cc1F	none
C=C(C)CCC(C)N1CCC(n2nccc2NC(=O)CCOc2ccccc2)CC1 (stereo not drawn)	none
c1ccc(Nc2cccc(Nc3ccccc3)n2)cc1	Rce1 inhib active
Nc1nc(NC2CCCCC2)nc(NCCO)c1[N+](=O)[O-]	GSK3beta inhib -58.1, GSK3A inh 85.6
COc1ccc(NS(=O)(=O)c2c(C)cc(C)cc2C)cc1	Rce1 inhib active
CN(C)c1cc2c(c(N(C)C)c1)C(=O)c1ccccc1C2=O	STK33 inh 40
CC(C)C[C@H](NC(=O)c1nc[nH]c1C(=O)N1CCNCC1)C(=O)OCc1ccccc1	Rce1 inhib active
Cc1sc2ncnc(N/N=C/c3cccc(O)c3)c2c1C	STK33 inh 28.3
O=C(CSc1nc2[nH]ncc2c(=O)n1-c1ccccc1)NCCc1ccccc1	GSK3A inh 54.4
COc1ccc(NCC(=O)Nc2ccc(C#N)cc2)cc1Cl	none (no result: GSK3A inh)
COC(=O)c1ccc(CNC(=O)C(C)N=C2NS(=O)(=O)c3ccccc32)cc1 (stereo not drawn)	none (no result: STK33 inh, GSK3beta inhib, GSK3A inh, AI-2 QS modul, Rce1 inhib)
COC(=O)c1cc(N2C(=O)C3C(C2=O)C2(C)C=CC3(C)O2)ccc1Cl (stereo not drawn)	AI-2 QS modul -238.3 (no result: DYRK1A inh)
O/N=C(/CCc1ccccc1)c1ccc2c(c1)OCCO2	none
Cc1nc(-c2ccc(Cl)cc2)sc1C1(C)CC(c2ccccc2Br)=NO1 (stereo not drawn)	Rce1 inhib active
NS(=O)(=O)c1ccc(CCNC(=O)CCNS(=O)(=O)c2ccccc2C(F)(F)F)cc1	none (no result: GSK3beta inhib, AI-2 QS modul, Rce1 inhib)
CC1CCCCC12NC(=O)N(CC(=O)Nc1sc3c(c1C(N)=O)CCC3)C2=O (stereo not drawn)	GSK3A inh 58.2
OC(CSc1ccccc1)CN1CCN(c2ccc(Cl)cc2)CC1 (stereo not drawn)	none (no result: STK33 inh, GSK3beta inhib, GSK3A inh, AI-2 QS modul, Rce1 inhib)
COc1ccc([N+](=O)[O-])c(S(=O)(=O)c2ccccc2)n1	AI-2 QS modul inconclusive (no result: DYRK1A inh)
Oc1ccc(/C=N/Nc2ccc(C(F)(F)F)cn2)cc1	STK33 inh 31.1 (no result: DYRK1A inh)
Cc1ccc(C2CC(c3ccc(Cl)cc3)=NNC2=O)cc1 (stereo not drawn)	none
Cc1cc(C(C)(C)C)ccc1OC(=O)C1=CC=CN2CCS(=O)(=O)N=C12	none (no result: STK33 inh, GSK3beta inhib, GSK3A inh, AI-2 QS modul, Rce1 inhib)
CCN(C(=O)COC(=O)c1cn(-c2ccccc2)nc1-c1ccccc1)C1CCS(=O)(=O)C1 (stereo not drawn)	Rce1 inhib active (no result: DYRK1A inh)
Cc1cc(C)c2nc(N(CCCN(C)C)C(=O)c3ccc4c(c3)CCCC4)sc2c1	Rce1 inhib active (no result: DYRK1A inh)
O=C(Nc1nccs1)c1ccc(N2CCOCC2)c([N+](=O)[O-])c1	STK33 inh 25.5
CCN(CC)S(=O)(=O)c1ccc(N2CCN(C)CC2)c(NC(=O)Nc2ccc(C)cc2)c1	none
O=C(CNc1ccc2ccccc2c1)N/N=C/c1ccc([N+](=O)[O-])o1	AI-2 QS modul -92.3
Cc1nonc1C(=O)N/N=C/c1ccc([N+](=O)[O-])o1	AI-2 QS modul -96.2
O=C1C(Cc2c[nH]c3ccccc23)NC(=S)N1Cc1ccccc1 (stereo not drawn)	Rce1 inhib active
COC(=O)c1nc(N)sc1-c1ccc(OC)cc1	none
Cc1noc(C)c1COc1ccc(C(=O)NNC(=O)c2ccccc2O)cc1	none
O=C(OC[C@H]1O[C@@H](OC(=O)c2cc(O)c(O)c(OC(=O)c3cc(O)c(O)c(O)c3)c2)[C@H](OC(=O)c2cc(O)c(O)c(OC(=O)c3cc(O)c(O)c(O)c3)c2)[C@@H](OC(=O)c2cc(O)c(O)c(OC(=O)c3cc(O)c(O)c(O)c3)c2)[C@@H]1OC(=O)c1cc(O)c(O)c(OC(=O)c2cc(O)c(O)c(O)c2)c1)c1cc(O)c(O)c(OC(=O)c2cc(O)c(O)c(O)c2)c1	STK33 inh 28.4, GSK3A inh 91.2 (no result: GSK3beta inhib, AI-2 QS modul, DYRK1A inh, Rce1 inhib)
COc1ccc2c(n1)Sc1nc3ccccc3nc1N2	none
COc1cc2c(cc1OC)C(C)N(C(=O)c1cccs1)CC2 (stereo not drawn)	none (no result: DYRK1A inh)
Cc1nc(-c2ccccc2)sc1-c1n[nH]c(=S)n1C	none
CCOc1ccc(NC(=O)CN(C)C(=O)COc2cccc3c2OC(C)(C)C3)cc1OCC	none (no result: GSK3beta inhib, AI-2 QS modul, Rce1 inhib)
CC(=O)c1ccc(NC(=O)CCCCCn2nnc3ccccc3c2=O)cc1	none
COC(=O)c1nc(N)sc1-c1ccc(Cl)c(Cl)c1	Rce1 inhib active
N#Cc1ccccc1N1CCN(C(=O)c2ccc(NC(=O)c3ccc(Br)o3)cc2)CC1	none (no result: GSK3beta inhib, AI-2 QS modul, Rce1 inhib)
CCN(CC)CCNC(=O)c1cc2cc3ccc(OC)cc3nc2o1	Rce1 inhib inconclusive
O=C(CN1C(=O)NC(Cc2ccccc2)C1=O)Nc1ccccc1 (stereo not drawn)	none (no result: GSK3A inh)
Cc1ccc2c(c1)-n1c(nc3cc(Cl)ccc3c1=O)C(Cc1ccccc1)NC2=O (stereo not drawn)	none (no result: GSK3beta inhib, AI-2 QS modul, DYRK1A inh, Rce1 inhib)
c1coc(C2Nc3ccccc3-c3nc4ccccc4n32)c1 (stereo not drawn)	STK33 inh 36, Rce1 inhib inconclusive
Cn1c(=O)c2c(ncn2CCOc2cccc(Br)c2)n(C)c1=O	none
COc1ccc(O)c(/C=N/NS(=O)(=O)c2ccc(C)cc2)c1	none
COc1ccc(Nc2nc(N3CCOCC3)nc(N3CCOCC3)n2)cc1Cl	none
O=C(Nc1cccc2ncccc12)c1cccnc1	Rce1 inhib active
COc1ccc(CN(C)C(=O)c2ccccc2Sc2ccccc2C#N)c(OC)c1	none
CCCCCCCCCCOC(=O)Cn1c(COc2ccccc2C)[n+](C)c2ccccc21	Rce1 inhib active
c1ccc(C2Nc3ccccc3-c3nc4ccccc4n32)cc1 (stereo not drawn)	Rce1 inhib inconclusive
